Results published in the M2OR odorant receptor database.

What was measured:
Conditions in all cases: stereoisomer not certain
[1] = molecular target: T1, OR10R2 (Homo sapiens) (UniProt Q8NGX6)
T1 sequence (whole entry): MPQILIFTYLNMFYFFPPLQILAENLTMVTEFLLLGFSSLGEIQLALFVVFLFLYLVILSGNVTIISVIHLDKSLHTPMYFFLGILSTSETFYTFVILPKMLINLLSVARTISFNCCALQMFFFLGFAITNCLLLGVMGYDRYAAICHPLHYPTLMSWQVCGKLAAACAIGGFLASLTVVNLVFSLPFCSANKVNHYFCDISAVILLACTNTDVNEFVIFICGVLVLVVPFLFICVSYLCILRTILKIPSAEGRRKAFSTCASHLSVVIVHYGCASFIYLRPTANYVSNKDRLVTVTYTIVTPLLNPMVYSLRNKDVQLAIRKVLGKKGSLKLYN
In short: (§1)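 Each receptor–molecule pair is labelled responsive or non-responsive (inactive) according to whether the original authors judged the measured signal statistically different from baseline. The data were taken from the main text and supplementary material of published papers and checked for typos and inconsistencies. Assay methods differed by source, with transient luciferase assays in mammalian cell lines being common.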

[2] = molecular target: T2, OR10S1 (Homo sapiens) (UniProt Q8NGN2)
T2 sequence (whole entry): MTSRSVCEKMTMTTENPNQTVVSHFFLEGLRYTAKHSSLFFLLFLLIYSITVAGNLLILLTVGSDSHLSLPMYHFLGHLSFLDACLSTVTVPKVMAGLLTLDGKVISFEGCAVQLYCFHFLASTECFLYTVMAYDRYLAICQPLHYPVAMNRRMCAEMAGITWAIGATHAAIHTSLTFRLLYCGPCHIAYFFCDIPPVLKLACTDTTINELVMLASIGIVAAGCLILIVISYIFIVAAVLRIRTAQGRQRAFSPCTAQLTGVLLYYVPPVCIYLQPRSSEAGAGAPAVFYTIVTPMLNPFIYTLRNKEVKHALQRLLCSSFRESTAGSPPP
In short: as §1

[3] = molecular target: T3, OR10T2 (Homo sapiens) (UniProt Q8NGX3)
T3 sequence (whole entry): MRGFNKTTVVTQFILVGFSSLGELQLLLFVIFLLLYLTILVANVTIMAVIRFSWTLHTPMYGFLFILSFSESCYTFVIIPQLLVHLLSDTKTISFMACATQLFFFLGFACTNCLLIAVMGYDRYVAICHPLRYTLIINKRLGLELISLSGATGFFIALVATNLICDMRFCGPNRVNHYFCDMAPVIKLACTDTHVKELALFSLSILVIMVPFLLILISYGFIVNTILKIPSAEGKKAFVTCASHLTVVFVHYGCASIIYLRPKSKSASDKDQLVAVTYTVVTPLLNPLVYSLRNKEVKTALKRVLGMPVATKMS
In short: as §1

[4] = molecular target: T4, OR10V1 (Homo sapiens) (UniProt Q8NGI7)
T4 sequence (whole entry): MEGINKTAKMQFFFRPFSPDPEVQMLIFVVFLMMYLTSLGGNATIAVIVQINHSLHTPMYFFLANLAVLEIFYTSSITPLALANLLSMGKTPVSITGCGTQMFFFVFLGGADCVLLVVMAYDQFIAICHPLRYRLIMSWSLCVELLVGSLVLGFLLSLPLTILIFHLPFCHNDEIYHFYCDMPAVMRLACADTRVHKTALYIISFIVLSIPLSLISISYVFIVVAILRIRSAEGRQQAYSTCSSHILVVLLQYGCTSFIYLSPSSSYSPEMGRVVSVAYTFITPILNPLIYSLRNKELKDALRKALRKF
In short: as §1

[5] = molecular target: T5, OR10W1 (Homo sapiens) (UniProt Q8NGF6)
T5 sequence (whole entry): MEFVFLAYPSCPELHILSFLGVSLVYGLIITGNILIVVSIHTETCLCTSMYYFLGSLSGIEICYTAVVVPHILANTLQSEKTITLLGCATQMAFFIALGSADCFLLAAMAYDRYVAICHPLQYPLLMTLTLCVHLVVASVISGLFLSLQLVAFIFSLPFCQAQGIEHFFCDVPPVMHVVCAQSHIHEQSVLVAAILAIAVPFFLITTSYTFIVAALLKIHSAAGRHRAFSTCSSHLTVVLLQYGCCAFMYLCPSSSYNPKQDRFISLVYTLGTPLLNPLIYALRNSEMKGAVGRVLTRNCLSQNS
In short: as §1

[6] = molecular target: T6, OR10X1 (Homo sapiens) (UniProt Q8NGY0)
T6 sequence (whole entry): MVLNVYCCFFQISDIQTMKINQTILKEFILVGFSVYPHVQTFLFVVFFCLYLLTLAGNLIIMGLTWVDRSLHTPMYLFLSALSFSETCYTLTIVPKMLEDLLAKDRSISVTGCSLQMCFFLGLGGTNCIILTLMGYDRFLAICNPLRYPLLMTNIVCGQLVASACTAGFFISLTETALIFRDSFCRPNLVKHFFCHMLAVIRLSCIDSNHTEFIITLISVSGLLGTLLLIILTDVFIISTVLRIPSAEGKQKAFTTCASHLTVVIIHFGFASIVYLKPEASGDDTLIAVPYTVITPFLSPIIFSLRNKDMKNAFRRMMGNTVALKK
In short: as §1

[7] = molecular target: T7, OR10Z1 (Homo sapiens) (UniProt Q8NGY1)
T7 sequence (whole entry): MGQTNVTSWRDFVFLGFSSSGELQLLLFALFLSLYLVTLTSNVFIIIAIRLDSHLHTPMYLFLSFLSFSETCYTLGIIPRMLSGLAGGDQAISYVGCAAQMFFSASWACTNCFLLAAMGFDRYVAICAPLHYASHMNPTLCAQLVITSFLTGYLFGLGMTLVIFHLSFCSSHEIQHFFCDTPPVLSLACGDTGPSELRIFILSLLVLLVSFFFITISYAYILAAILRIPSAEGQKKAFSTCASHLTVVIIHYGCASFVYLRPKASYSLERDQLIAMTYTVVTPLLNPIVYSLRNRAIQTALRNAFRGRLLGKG
In short: as §1

[8] = molecular target: T8, OR11A1 (Homo sapiens) (UniProt Q9GZK7)
T8 sequence (whole entry): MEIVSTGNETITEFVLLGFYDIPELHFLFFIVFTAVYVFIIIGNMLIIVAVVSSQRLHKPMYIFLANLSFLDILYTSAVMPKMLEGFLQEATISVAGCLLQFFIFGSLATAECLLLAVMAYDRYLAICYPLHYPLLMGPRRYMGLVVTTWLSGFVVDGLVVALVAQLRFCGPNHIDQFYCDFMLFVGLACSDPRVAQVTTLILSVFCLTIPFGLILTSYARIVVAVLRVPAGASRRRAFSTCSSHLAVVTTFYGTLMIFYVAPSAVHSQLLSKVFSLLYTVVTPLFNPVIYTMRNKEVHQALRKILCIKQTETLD
In short: as §1

[9] = molecular target: T9, OR11G2 (Homo sapiens) (UniProt Q8NGC1)
T9 sequence (whole entry): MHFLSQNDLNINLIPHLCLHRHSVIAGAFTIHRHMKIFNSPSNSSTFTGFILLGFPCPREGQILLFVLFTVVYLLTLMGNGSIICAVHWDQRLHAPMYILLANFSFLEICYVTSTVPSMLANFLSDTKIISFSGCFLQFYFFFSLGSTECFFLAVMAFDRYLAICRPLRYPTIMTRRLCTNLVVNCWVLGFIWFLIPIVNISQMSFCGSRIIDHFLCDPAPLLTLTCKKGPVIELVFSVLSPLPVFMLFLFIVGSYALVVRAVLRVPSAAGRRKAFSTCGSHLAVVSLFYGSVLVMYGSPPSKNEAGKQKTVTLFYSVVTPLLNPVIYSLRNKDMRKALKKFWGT
In short: as §1

[10] = molecular target: T10, OR11H1 (Homo sapiens) (UniProt Q8NG94)
T10 sequence (whole entry): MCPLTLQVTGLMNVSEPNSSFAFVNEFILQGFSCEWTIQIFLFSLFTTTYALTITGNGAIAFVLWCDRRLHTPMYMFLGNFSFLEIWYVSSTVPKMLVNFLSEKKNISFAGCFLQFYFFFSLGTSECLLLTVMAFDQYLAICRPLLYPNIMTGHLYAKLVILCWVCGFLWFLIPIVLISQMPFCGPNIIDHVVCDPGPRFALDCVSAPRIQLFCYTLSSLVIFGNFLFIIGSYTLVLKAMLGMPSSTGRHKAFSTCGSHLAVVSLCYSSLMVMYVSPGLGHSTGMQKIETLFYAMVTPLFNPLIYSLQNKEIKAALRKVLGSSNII
In short: as §1

Measured: odorant receptor agonist call;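 note: active if original authors judged signal statistically different from baseline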

CCCCC(S)C(C)CO (stereo not given)
inactive: all assays above
